Reference: ChEMBL document CHEMBL5724801, “EUbOPEN Chemogenomics Library - Multiplex” (2024)
Several values for one entry are separate records, joined by “and”; a condition that tells them apart may be missing. Identical values can stand only once.

Test system: Fibroblast
Experiment: Multiplex assay against human fibroblast
Type: toxicity, cell-based
How it was run: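 Compound was added to live cells that had been stained at seeding with Hoechst33342, BioTracker Green Microtubule Cytoskeleton Dye, MitoTracker Red and Annexin V Alexa Fluor 680, and imaging followed on a CQ1 microscope at 37°C and 5% CO2. CellPathfinder machine-learning gating divided cells into Hoechst high-intensity objects or normal cells, normal cells into healthy, pyknosed or fragmented nuclei, and pyknosed cells into mitotic or apoptotic. Tubulin, mitochondrial-mass and membrane-permeability phenotypes are per cents of healthy-nucleus cells.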

[1] = 12 h, 1 µM, compound concentration 1 uM
[2] = 12 h, 10 µM, compound concentration 10 uM
[3] = 24 h, 1 µM, compound concentration 1 uM
[4] = 24 h, 10 µM, compound concentration 10 uM
[5] = 48 h, 1 µM, compound concentration 1 uM
[6] = 48 h, 10 µM, compound concentration 10 uM

CCCCC(=O)N(Cc1ccc(-c2ccccc2-c2nnn[nH]2)cc1)[C@H](C(=O)O)C(C)C
Population Apoptotic (%) [1]: 45% and 44% | Population Fragmented Nuclei (%) [1]: 9% and 21% | Population Healthy Nuclei (%) [1]: 74% and 54% | Population Hoechst High Intensity Objects (%) [1]: 4% and 3% | Population Membrane Permeable-Phenotype (%) [1]: 0% and 8% | Population Mitochondria Different-Phenotype (%) [1]: 0% and 6% | Population Mitotic Cells (%) [1]: 54% and 55% | Population Normal (%) [1]: 95% and 96% | Population Pyknosed Nuclei (%) [1]: 16% and 24% | Population Tubulin-Different-Phenotype (%) [1]: 20% and 36% | Total Cell Count [1]: 143 and 156 | Population Apoptotic (%) [2]: 37% | Population Fragmented Nuclei (%) [2]: 20% and 27% | Population Healthy Nuclei (%) [2]: 56% and 42% | Population Hoechst High Intensity Objects (%) [2]: 0% and 3% | Population Membrane Permeable-Phenotype (%) [2]: 3% and 11% | Population Mitochondria Different-Phenotype (%) [2]: 3% and 11% | Population Mitotic Cells (%) [2]: 62% | Population Normal (%) [2]: 100% and 96% | Population Pyknosed Nuclei (%) [2]: 22% and 29% | Population Tubulin-Different-Phenotype (%) [2]: 23% and 51% | Total Cell Count [2]: 106 and 130 | Population Apoptotic (%) [3]: 66% and 38% | Population Fragmented Nuclei (%) [3]: 15% and 21% | Population Healthy Nuclei (%) [3]: 70% and 52% | Population Hoechst High Intensity Objects (%) [3]: 0% and 2% | Population Membrane Permeable-Phenotype (%) [3]: 1% and 2% | Population Mitochondria Different-Phenotype (%) [3]: 2% and 1% | Population Mitotic Cells (%) [3]: 33% and 61% | Population Normal (%) [3]: 99% and 97% | Population Pyknosed Nuclei (%) [3]: 14% and 25% | Population Tubulin-Different-Phenotype (%) [3]: 17% and 25% | Total Cell Count [3]: 146 and 145 | Population Apoptotic (%) [4]: 48% and 35% | Population Fragmented Nuclei (%) [4]: 18% and 25% | Population Healthy Nuclei (%) [4]: 56% and 44% | Population Hoechst High Intensity Objects (%) [4]: 2% and 4% | Population Membrane Permeable-Phenotype (%) [4]: 0% and 9% | Population Mitochondria Different-Phenotype (%) [4]: 1% and 10% | Population Mitotic Cells (%) [4]: 51% and 64% | Population Normal (%) [4]: 97% and 95% | Population Pyknosed Nuclei (%) [4]: 25% and 29% | Population Tubulin-Different-Phenotype (%) [4]: 31% and 65% | Total Cell Count [4]: 110 and 130 | Population Apoptotic (%) [5]: 80% and 40% | Population Fragmented Nuclei (%) [5]: 18% and 27% | Population Healthy Nuclei (%) [5]: 71% and 51% | Population Hoechst High Intensity Objects (%) [5]: 6% and 3% | Population Membrane Permeable-Phenotype (%) [5]: 0% and 1% | Population Mitochondria Different-Phenotype (%) [5]: 1% and 3% | Population Mitotic Cells (%) [5]: 20% and 59% | Population Normal (%) [5]: 93% and 96% | Population Pyknosed Nuclei (%) [5]: 10% and 21% | Population Tubulin-Different-Phenotype (%) [5]: 17% and 33% | Total Cell Count [5]: 153 and 155 | Population Apoptotic (%) [6]: 64% and 57% | Population Fragmented Nuclei (%) [6]: 28% and 39% | Population Healthy Nuclei (%) [6]: 56% and 39% | Population Hoechst High Intensity Objects (%) [6]: 4% | Population Membrane Permeable-Phenotype (%) [6]: 0% and 7% | Population Mitochondria Different-Phenotype (%) [6]: 5% | Population Mitotic Cells (%) [6]: 35% and 42% | Population Normal (%) [6]: 95% | Population Pyknosed Nuclei (%) [6]: 15% and 20% | Population Tubulin-Different-Phenotype (%) [6]: 30% and 69% | Total Cell Count [6]: 112 and 141

COc1ccc2nc3ccc(OC)cc3c(SCCCN)c2c1.Cl
Population Apoptotic (%) [1]: 27.78% and 22.73% | Population Fragmented Nuclei (%) [1]: 27.67% and 18.52% | Population Healthy Nuclei (%) [1]: 58.1% and 71.3% | Population Hoechst High Intensity Objects (%) [1]: 0% | Population Membrane Permeable-Phenotype (%) [1]: 4.08% and 5.19% | Population Mitochondria Different-Phenotype (%) [1]: 10.88% and 10.39% | Population Mitotic Cells (%) [1]: 72.22% and 77.27% | Population Normal (%) [1]: 100% | Population Pyknosed Nuclei (%) [1]: 14.23% and 10.19% | Population Tubulin-Different-Phenotype (%) [1]: 28.57% and 25.97% | Total Cell Count [1]: 253 and 216 | Population Apoptotic (%) [2]: 50% | Population Fragmented Nuclei (%) [2]: 83.22% and 87.99% | Population Healthy Nuclei (%) [2]: 15.99% and 11.88% | Population Hoechst High Intensity Objects (%) [2]: 0.3% and 6.47% | Population Membrane Permeable-Phenotype (%) [2]: 6.17% and 4.52% | Population Mitochondria Different-Phenotype (%) [2]: 24.69% and 15.25% | Population Mitotic Cells (%) [2]: 50% | Population Normal (%) [2]: 99.7% and 93.53% | Population Pyknosed Nuclei (%) [2]: 0.79% and 0.13% | Population Tubulin-Different-Phenotype (%) [2]: 53.09% and 68.93% | Total Cell Count [2]: 1016 and 1593 | Population Apoptotic (%) [3]: 7.41% and 18.18% | Population Fragmented Nuclei (%) [3]: 25% and 14.63% | Population Healthy Nuclei (%) [3]: 63.36% and 74.63% | Population Hoechst High Intensity Objects (%) [3]: 0% | Population Membrane Permeable-Phenotype (%) [3]: 4.76% and 3.27% | Population Mitochondria Different-Phenotype (%) [3]: 5.44% and 7.84% | Population Mitotic Cells (%) [3]: 92.59% and 81.82% | Population Normal (%) [3]: 100% | Population Pyknosed Nuclei (%) [3]: 11.64% and 10.73% | Population Tubulin-Different-Phenotype (%) [3]: 25.17% and 21.57% | Total Cell Count [3]: 232 and 205 | Population Fragmented Nuclei (%) [4]: 83.95% and 88.56% | Population Healthy Nuclei (%) [4]: 15.31% and 11.32% | Population Hoechst High Intensity Objects (%) [4]: 0% and 5.09% | Population Membrane Permeable-Phenotype (%) [4]: 1.21% and 3.16% | Population Mitochondria Different-Phenotype (%) [4]: 27.27% and 24.21% | Population Mitotic Cells (%) [4]: 87.5% and 50% | Population Normal (%) [4]: 100% and 94.91% | Population Pyknosed Nuclei (%) [4]: 0.74% and 0.12% | Population Tubulin-Different-Phenotype (%) [4]: 47.27% and 59.47% | Total Cell Count [4]: 1078 and 1768 | Population Fragmented Nuclei (%) [5]: 28.35% and 15.03% | Population Healthy Nuclei (%) [5]: 66.14% and 83.42% | Population Hoechst High Intensity Objects (%) [5]: 0% | Population Membrane Permeable-Phenotype (%) [5]: 1.79% and 1.24% | Population Mitotic Cells (%) [5]: 71.43% and 100% | Population Normal (%) [5]: 100% | Population Pyknosed Nuclei (%) [5]: 5.51% and 1.55% | Population Tubulin-Different-Phenotype (%) [5]: 18.45% and 20.5% | Total Cell Count [5]: 254 and 193 | Population Apoptotic (%) [6]: 60% | Population Fragmented Nuclei (%) [6]: 84.38% and 88.09% | Population Healthy Nuclei (%) [6]: 15.23% and 11.61% | Population Hoechst High Intensity Objects (%) [6]: 1.01% and 7.64% | Population Membrane Permeable-Phenotype (%) [6]: 2.56% and 4.71% | Population Mitochondria Different-Phenotype (%) [6]: 6.67% and 4.19% | Population Mitotic Cells (%) [6]: 40% | Population Normal (%) [6]: 98.99% and 92.36% | Population Pyknosed Nuclei (%) [6]: 0.39% and 0.3% | Population Tubulin-Different-Phenotype (%) [6]: 27.69% and 51.83% | Total Cell Count [6]: 1293 and 1781

COc1ccc2c(c1)C(C(=O)N(Cc1ccc(N(C)C)cc1)c1ccc(C(C)C)cc1)CCC2.Cl (stereo not given)
Population Apoptotic (%) [1]: 57% and 45% | Population Fragmented Nuclei (%) [1]: 15% and 20% | Population Healthy Nuclei (%) [1]: 72% and 55% | Population Hoechst High Intensity Objects (%) [1]: 1% and 5% | Population Membrane Permeable-Phenotype (%) [1]: 1% and 5% | Population Mitochondria Different-Phenotype (%) [1]: 7% and 15% | Population Mitotic Cells (%) [1]: 42% and 54% | Population Normal (%) [1]: 98% and 94% | Population Pyknosed Nuclei (%) [1]: 11% and 23% | Population Tubulin-Different-Phenotype (%) [1]: 22% and 57% | Total Cell Count [1]: 163 and 138 | Population Apoptotic (%) [2]: 58% and 53% | Population Fragmented Nuclei (%) [2]: 17% and 38% | Population Healthy Nuclei (%) [2]: 69% and 51% | Population Hoechst High Intensity Objects (%) [2]: 1% and 2% | Population Membrane Permeable-Phenotype (%) [2]: 0% and 6% | Population Mitochondria Different-Phenotype (%) [2]: 12% and 14% | Population Mitotic Cells (%) [2]: 41% and 46% | Population Normal (%) [2]: 98% and 97% | Population Pyknosed Nuclei (%) [2]: 13% and 10% | Population Tubulin-Different-Phenotype (%) [2]: 67% and 77% | Total Cell Count [2]: 181 and 148 | Population Apoptotic (%) [3]: 55% | Population Fragmented Nuclei (%) [3]: 11% and 19% | Population Healthy Nuclei (%) [3]: 77% and 59% | Population Hoechst High Intensity Objects (%) [3]: 1% and 3% | Population Membrane Permeable-Phenotype (%) [3]: 0% and 2% | Population Mitochondria Different-Phenotype (%) [3]: 5% and 11% | Population Mitotic Cells (%) [3]: 44% | Population Normal (%) [3]: 98% and 96% | Population Pyknosed Nuclei (%) [3]: 11% and 20% | Population Tubulin-Different-Phenotype (%) [3]: 25% and 41% | Total Cell Count [3]: 156 and 136 | Population Apoptotic (%) [4]: 50% and 42% | Population Fragmented Nuclei (%) [4]: 17% and 39% | Population Healthy Nuclei (%) [4]: 72% and 55% | Population Hoechst High Intensity Objects (%) [4]: 3% and 2% | Population Membrane Permeable-Phenotype (%) [4]: 0% and 2% | Population Mitochondria Different-Phenotype (%) [4]: 15% and 12% | Population Mitotic Cells (%) [4]: 50% and 57% | Population Normal (%) [4]: 96% and 97% | Population Pyknosed Nuclei (%) [4]: 10% and 4% | Population Tubulin-Different-Phenotype (%) [4]: 63% and 85% | Total Cell Count [4]: 180 and 148 | Population Apoptotic (%) [5]: 66% and 52% | Population Fragmented Nuclei (%) [5]: 17% and 26% | Population Healthy Nuclei (%) [5]: 75% and 61% | Population Hoechst High Intensity Objects (%) [5]: 1% | Population Membrane Permeable-Phenotype (%) [5]: 1% and 5% | Population Mitochondria Different-Phenotype (%) [5]: 3% and 13% | Population Mitotic Cells (%) [5]: 33% and 47% | Population Normal (%) [5]: 98% | Population Pyknosed Nuclei (%) [5]: 6% and 12% | Population Tubulin-Different-Phenotype (%) [5]: 27% and 46% | Total Cell Count [5]: 180 and 152 | Population Apoptotic (%) [6]: 71% and 75% | Population Fragmented Nuclei (%) [6]: 21% and 45% | Population Healthy Nuclei (%) [6]: 71% and 52% | Population Hoechst High Intensity Objects (%) [6]: 4% and 0% | Population Membrane Permeable-Phenotype (%) [6]: 0% and 3% | Population Mitochondria Different-Phenotype (%) [6]: 8% | Population Mitotic Cells (%) [6]: 28% and 25% | Population Normal (%) [6]: 95% and 99% | Population Pyknosed Nuclei (%) [6]: 7% and 2% | Population Tubulin-Different-Phenotype (%) [6]: 71% and 81% | Total Cell Count [6]: 203 and 174
